# Screening data as filed in PubChem BioAssay.
# Most compounds without a hit are left out; they make up all but 4.4% or so of the library.
# HSF1 activator = HSF-1 activators, primary screen, NIH3T3-HGL cells, MG132 stress, luminescence, single point | NIH3T3-HGL HSF-1 luciferase reporter, 8 h; 100% = twice DMSO control signal | activation, % at 9 µM | hit rate 1.7% among 300,000;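 active = mean replicate activation of at least 50% with a set share of replicates each reaching 50%; inconclusive = only one of those two conditions met; inactive = mean below 50% and too few replicates reaching it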;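 note: 0% = median of the neutral control wells and 100% = twice that signal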
# HSF1 inhib = HSF1 inhibitors in luciferase reporter cells, primary screen, cell-based, NIH3T3, luminescence | NIH3T3-HGL HSE-luciferase, MG132-induced, luminescence 8 h; hits give low values | activity change, negative = inhibition, % at 7.5 µM (by protocol) | hit rate 0.77% among 300,000 | AID 2098, 2009;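 active = more than half of replicate wells show activity change below -50%, luminescence cut by over half; inconclusive = some wells, but at most half, below -50%; inactive = no replicate well below -50%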;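 note: luciferase reports HSF-1 transcriptional activity via heat shock element; 0% = median of DMSO wells and -100% = zero luminescence signal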
# Calb FLC = C. albicans growth inhibition with fluconazole, primary screen, CaCi-2 strain, Alamar Blue fluorescence | AID 1979, 2009 | growth inhibition, % (test concentration not listed) | C. albicans CaCi-2 + fluconazole, 48 h | hit rate 0.57% among 300,000;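 active = growth inhibition above about 58% in most replicates, limit read from the data, passing the limit was not always enough; inconclusive = exactly half the replicates above a set limit; inactive = most replicates below a set limit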;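 note: all wells also contain fluconazole at 8 µg/ml as a sub-toxic cotreatment; 0% = median of DMSO wells and 100% = median of geldanamycin control wells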
# T cruzi inh = inhibitors of intracellular T. cruzi growth, primary screen, luminescence, NIH3T3 host cells; T. cruzi beta-gal in NIH3T3, 90 h; inhibition, % (no concentration beside the values); hit rate 1.4% among 300,000;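 active = mean inhibition across valid replicates above about 55%, limit read from the data; inconclusive = mean below that limit but half or more replicates reach it; inactive = mean below it, under half of replicates reach it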;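 note: signal also drops with host cell toxicity which is not excluded here; 0% = plate median of DMSO wells and 100% = zero luminescence signal; higher percent means less beta-gal luminescence so fewer parasites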
#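 Assay system: NIH/3T3 fibroblasts plus reporter T. cruzi. Amount: NIH/3T3 cells, 5,000 per well. Buffer or medium: DMEM, 2% fetal bovine serum. Doses: compound pinned at 50 nL/well, DMSO. Schedule: ≥90 h infection period, 3 h prior cell attachment. Signal: luminescent β-galactosidase signal after 60 min lysis. Read-out: parasite load inhibition, %.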
# HIF activator = HIF pathway transcriptional activators, primary screen, cell-based, U2OS HRE-luciferase, luminescence; U2OS HRE-luciferase reporter; normalized: DMSO 0%, desferrioxamine 100%; activation, % at 7.5 µM (by protocol); hit rate 0.32% among 300,000; AID 1910, 2009;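 active = mean activation of at least 10% of the iron chelator positive control signal, with at least half of replicates also reaching 10%; inconclusive = mean and replicate majority disagree about reaching 10%; inactive = mean and most replicates under 10%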
# Active calls of the source: *; ? = inconclusive; . = not tested or not shown.
SMILES,HSF1 activator,HSF1 inhib,Calb FLC,T cruzi inh,HIF activator
O=C(Nc1nc2ccccc2[nH]1)c1ccccc1OC(F)F,60*,26,12,-5,0
Cc1ccc(C(=O)CN2C(=O)c3ccccc3S2(=O)=O)cc1,-76,-75*,-1,-1,-1
Cc1nc(CSc2ccc(Cl)cc2)cs1,51*,11,-3,-4,4
C=CCNc1nc(N2CCCCC2)c(C#N)c2c1CN(Cc1ccccc1)CC2,5,-2,-14,52,0
CN(C)CCCCNCCCNC(=O)/C=N\O,62*,26,22,2,1
O=C(c1cc(F)ccc1F)C1CCCN(Cc2cccn2-c2ccccn2)C1 (stereo unspecified),-5,-2,-4,1,1
CC1CC(=O)c2cnc(Nc3ccccc3)nc2C1 (stereo unspecified),38,7,1,-3,3
CC(=O)c1cc2c(cc1NC(=O)CSc1nc3ccccc3o1)OCO2,86*,51,-9,13,1
Cc1cc(C)c(S(=O)(=O)c2ccccc2C)c(OCC(C)(C)C)n1,-9,-3,0,19,0
COC(=O)Nc1ccc(S(=O)(=O)N2CCCC(C(=O)N3CCOCC3)C2)cc1 (stereo unspecified),2,-3,-18,0,0
CCOC(=O)c1cc2sccc2n1CC(=O)Nc1ccc(OC)c(OC)c1,7,4,-1,8,0
COc1cccc(CC2(CO)CCCN(Cc3sc(N4CCCC4)nc3Cl)C2)c1 (stereo unspecified),-14,-8,-14,55*,0
Cc1nc(SCc2ccc(Cl)c(Cl)c2)ncc1C(=O)O,-4,-11,90*,-2,0
CN=c1scc(-c2ccccc2F)n1/N=C/c1ccc(O)c(O)c1O,-69,-65*,7,-14,-2
CCn1c(=O)c2cc(C(=O)NCCN(C)C)sc2c2ccccc21,-6,1,-6,22,0
Cc1cccc(C)c1N1CCN(c2ccc3nnc(C(F)(F)F)n3n2)CC1,129*,88,-5,18,0
O=C(COC(=O)C1CC1)Nc1ccc(Oc2ccccc2)cc1,6,3,-8,-11,1
CCOC(=O)c1c(NC(=O)CSc2nnc(CNc3ccc(Cl)cc3)o2)sc(C)c1C,67*,38,-3,7,0
Cc1cccc(OCC(=O)Nc2ccncc2)c1C,-75,-68*,32,-6,2
CC(C)CNC(=O)COC(=O)Cc1ccc(Cl)cc1,-6,-3,-1,-7,-1
O=C(CN1CCCC1)N/N=C/c1c(O)ccc2ccccc12,-17,-16,?,34,28*
O=C(NCC1CCCO1)c1cc2n(n1)C(C(F)(F)F)CC(c1ccc(Br)cc1)N2 (stereo unspecified),-2,-6,93*,-16,0
Cc1ccc(-c2nn(-c3ccccc3)cc2CNCc2ccccc2)cc1,14,9,3,62*,0
CC1CCN(c2ccc(/C=C(\C#N)c3nn(-c4ccccc4)c(N)c3C#N)cc2[N+](=O)[O-])CC1,4,0,?,44,0
Cn1c(CCN2CCN(c3ccccc3)CC2)nc2cc(NC(=O)c3ccco3)ccc21,128*,103,7,1,0
SMILES,HSF1 activator,HSF1 inhib,Calb FLC,T cruzi inh,HIF activator
COc1ccc(N2CCN(C(=O)CCC(=O)N3CCOc4ccc(Cl)cc43)CC2)cc1,0,0,7,-2,0
O=C(Nc1ccc(Br)cc1)c1ccccc1Br,53*,33,-2,-2,6
O=C(NCCc1csc(-c2cccc(F)c2)n1)c1ccco1,42,10,-13,51,16*
O=C(Nc1nc2c(F)cccc2s1)c1ccco1,36,13,3,-20,2
COc1ccc(CNC(=O)OCc2nccnc2C(=O)Nc2ccc(Br)cn2)cc1,15,-1,0,-36,0
CC1CC(C)CN(S(=O)(=O)c2ccc(C(=O)NCc3ccco3)cc2)C1 (stereo unspecified),3,3,13,11,0
COc1ccc(C(=S)N2CCN(S(=O)(=O)c3ccccc3)CC2)cc1,-2,1,1,1,0
O=C(CCC1CCCN(Cc2cccc(Cl)c2)C1)NCc1ccccc1F (stereo unspecified),5,2,-4,61*,0
CCC(c1nnnn1C(C)(C)C)N(Cc1cccs1)Cc1cc2cc(C)c(C)cc2n2nnnc12 (stereo unspecified),12,7,-4,56*,0
c1ccc(COc2cccc(CNCc3cccnc3)c2)cc1,7,8,-9,62*,0
CC1CN(CCOCCSc2ccc(Cl)cc2)CC(C)O1 (stereo unspecified),16,-1,3,62*,0
CCCc1ccc(C2C3=C(CC(C)(C)CC3=O)NC3=C2C(=O)c2ccccc23)cc1 (stereo unspecified),8,31,105*,45,0
Cc1ccnc(NC(=O)c2ccc([N+](=O)[O-])s2)c1,70*,48,20,55*,3
CCS(=O)(=O)N1CCC(C(=O)Oc2ccccc2Cl)CC1,3,2,-8,-7,1
COC(=O)c1ccc(NC(=O)CN2CCN(c3ccccn3)CC2)cc1,27,1,15,-3,0
CN[C@@H]1[C@H](O)[C@H](NC)[C@H]2O[C@@]3(O)C(=O)C[C@@H](C)O[C@H]3O[C@@H]2[C@H]1O,-19,-8,4,1,0
O=C(CSc1nc2ccccc2c2nc3ccccc3n12)NCc1ccco1,103*,45,10,12,2
NC(N)=Nc1nc(-c2ccccc2)c2cc(F)ccc2n1,0,-2,4,21,0
Cc1c(C(=O)Nc2cccc(Cl)c2)c2ccccn2c1CCc1ccncc1,27,-4,11,56*,0
O=C(O)CN1C(=O)C(=O)N(Cc2cccc(F)c2)C1=O,-7,-3,13,-10,0
CSc1ccc(/C=N/NC(=O)CN2CCN(Cc3ccccc3Cl)CC2)cc1,2,-5,2,-5,0
O=C(/C=C/NNC(=O)c1ccccc1)c1ccc(Br)cc1,60*,24,-27,6,1
O=C(O)C1CCC(Cn2c(SCc3cc(=O)n4cc(Br)ccc4n3)nc3ccsc3c2=O)CC1 (stereo unspecified),-25,-1,41,-5,1
Cc1ccc(C(=O)CNc2ccc(Cl)cc2)cc1,36,30,-8,-45,2
O=C(NCc1ccco1)C(=O)NCC(c1ccco1)N1CCOCC1 (stereo unspecified),-77,-69*,7,-13,0
